According to ChEMBL document CHEMBL5696442, “Discovery of type II inhibitors of TGFβ-activated kinase 1 (TAK1) and mitogen-activated protein kinase kinase kinase kinase 2 (MAP4K2)” (J Med Chem, 2015):
Activity calls are given as the source filed them. The rule behind the calls is not given here.

How the values were obtained:
[1] = biological target: T1, Mitogen-activated protein kinase kinase kinase 7 (Homo sapiens) (UniProt O43318); assay: Inhibition of TAK1 Lys2 labeling site in human A-375 cells at 0.5 uM by KiNativ Profiling analysis relative to control; assay type: cell-based
T1 sequence (whole entry): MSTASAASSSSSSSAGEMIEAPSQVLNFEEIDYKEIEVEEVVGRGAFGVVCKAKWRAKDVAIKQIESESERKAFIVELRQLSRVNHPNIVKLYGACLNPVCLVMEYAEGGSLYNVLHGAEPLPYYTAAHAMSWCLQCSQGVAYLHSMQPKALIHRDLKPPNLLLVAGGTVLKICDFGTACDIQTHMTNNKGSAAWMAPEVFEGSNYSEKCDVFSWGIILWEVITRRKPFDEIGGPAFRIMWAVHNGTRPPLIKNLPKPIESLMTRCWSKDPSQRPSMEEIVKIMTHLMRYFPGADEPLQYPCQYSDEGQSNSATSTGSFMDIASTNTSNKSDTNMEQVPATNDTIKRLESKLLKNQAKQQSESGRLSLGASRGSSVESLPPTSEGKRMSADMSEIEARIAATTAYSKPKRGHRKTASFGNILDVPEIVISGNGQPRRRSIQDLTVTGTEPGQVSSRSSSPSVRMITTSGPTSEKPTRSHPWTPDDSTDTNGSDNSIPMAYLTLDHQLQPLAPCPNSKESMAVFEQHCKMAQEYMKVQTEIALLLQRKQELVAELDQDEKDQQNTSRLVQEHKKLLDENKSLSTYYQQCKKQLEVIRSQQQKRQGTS

[2] = biological target: T2, Mitogen-activated protein kinase kinase kinase 7 (Homo sapiens, UniProt O43318); assay: Inhibition of TAK1 (unknown origin) Lys2 labeling site by KiNativ Profiling analysis
T2 sequence (O43318 whole entry): T1 sequence (whole entry)

[3] = biological target: T3, Mitogen-activated protein kinase kinase kinase kinase 2 (Homo sapiens) (UniProt Q12851); assay: Inhibition of MAP4K2 Lys1 labeling site in human A-375 cells at 0.5 uM by KiNativ Profiling analysis relative to control; assay type: cell-based
T3 sequence (whole entry): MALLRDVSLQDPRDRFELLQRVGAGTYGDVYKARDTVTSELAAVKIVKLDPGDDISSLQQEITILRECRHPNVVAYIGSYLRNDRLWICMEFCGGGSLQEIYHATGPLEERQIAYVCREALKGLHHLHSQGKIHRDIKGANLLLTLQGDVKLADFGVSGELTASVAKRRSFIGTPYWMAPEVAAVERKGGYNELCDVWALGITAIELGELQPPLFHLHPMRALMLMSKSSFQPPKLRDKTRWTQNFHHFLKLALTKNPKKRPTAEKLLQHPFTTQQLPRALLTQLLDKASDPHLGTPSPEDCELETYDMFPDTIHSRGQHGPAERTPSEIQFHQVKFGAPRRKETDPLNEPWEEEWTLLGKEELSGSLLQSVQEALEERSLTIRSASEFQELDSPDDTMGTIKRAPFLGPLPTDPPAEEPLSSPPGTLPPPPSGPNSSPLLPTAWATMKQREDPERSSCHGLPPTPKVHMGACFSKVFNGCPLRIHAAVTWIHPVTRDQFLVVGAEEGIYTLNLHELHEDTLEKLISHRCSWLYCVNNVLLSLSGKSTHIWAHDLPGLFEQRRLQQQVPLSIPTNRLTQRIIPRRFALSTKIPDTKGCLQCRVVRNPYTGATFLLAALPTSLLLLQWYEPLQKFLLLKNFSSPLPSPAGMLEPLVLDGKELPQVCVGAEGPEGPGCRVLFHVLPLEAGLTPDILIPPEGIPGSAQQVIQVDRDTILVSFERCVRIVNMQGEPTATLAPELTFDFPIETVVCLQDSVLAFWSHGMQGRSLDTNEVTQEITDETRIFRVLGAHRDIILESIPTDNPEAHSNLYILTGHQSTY

[4] = biological target: T4, Mitogen-activated protein kinase kinase kinase kinase 2 (Homo sapiens, UniProt Q12851); assay: Inhibition of MAP4K2 (unknown origin) Lys1 labeling site by KiNativ Profiling analysis
T4 sequence (Q12851 whole entry): T3 sequence (whole entry)

[5] = tested on: L929; assay: Inhibition of TNF alpha induced IKKalpha/beta phosphorylation level in mouse L929 cells at 100 nM preincubated for 30 mins followed by TNF alpha stimulation and measured after 5 mins by Western blot analysis; assay type: functional, cell-based
Procedure, shortened: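 Mouse L929 cells were pretreated with compound at 100 nM for 30 min, then stimulated with TNFα for 5 min. Lysates were Western blotted for phospho-IKKα/β, with tubulin as loading control.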

[6] = biological target: T5, Mitogen-activated protein kinase kinase kinase 20 (Homo sapiens, UniProt Q9NYL2); assay: Inhibition of ZAK (unknown origin) Lys1 labeling site by KiNativ Profiling analysis
Target sequence in this assay (Q9NYL2 whole entry): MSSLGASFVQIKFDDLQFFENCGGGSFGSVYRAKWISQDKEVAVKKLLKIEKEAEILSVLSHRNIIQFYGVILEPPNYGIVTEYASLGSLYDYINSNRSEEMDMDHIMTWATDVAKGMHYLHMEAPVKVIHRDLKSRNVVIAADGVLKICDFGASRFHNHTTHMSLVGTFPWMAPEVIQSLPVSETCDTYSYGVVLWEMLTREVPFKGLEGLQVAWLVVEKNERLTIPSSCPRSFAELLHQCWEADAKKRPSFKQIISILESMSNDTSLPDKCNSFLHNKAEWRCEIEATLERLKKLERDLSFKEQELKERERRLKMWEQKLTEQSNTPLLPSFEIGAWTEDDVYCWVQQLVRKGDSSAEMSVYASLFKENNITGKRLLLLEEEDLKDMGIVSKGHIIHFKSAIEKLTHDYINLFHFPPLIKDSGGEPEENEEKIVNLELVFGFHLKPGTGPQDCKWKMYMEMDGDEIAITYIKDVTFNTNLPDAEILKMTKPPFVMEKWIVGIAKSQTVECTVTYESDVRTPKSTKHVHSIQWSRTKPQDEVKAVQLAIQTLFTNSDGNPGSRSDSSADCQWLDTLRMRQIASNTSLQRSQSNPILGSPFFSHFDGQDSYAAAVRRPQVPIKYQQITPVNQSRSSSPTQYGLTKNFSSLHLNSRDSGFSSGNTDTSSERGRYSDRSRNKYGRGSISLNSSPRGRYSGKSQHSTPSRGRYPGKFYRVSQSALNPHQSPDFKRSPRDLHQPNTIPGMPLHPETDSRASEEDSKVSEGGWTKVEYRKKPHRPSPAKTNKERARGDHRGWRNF

[7] = tested on: BaF3; assay: Antiproliferative activity against parental mouse BaF3 cells assessed reduction in cell viability measured after 48 hrs by Celltiter-glo assay; assay type: functional, cell-based; conditions: BaF3, 48 h
[8] = biological target: T5, Mitogen-activated protein kinase kinase kinase 20; assay: Inhibition of ZAK Lys1 labeling site in human Huh-7 cell lysate at 1 uM by KiNativ Profiling analysis relative to control; assay type: subcellular
Target sequence in this assay (Q9NYL2 2-800 limits assumed): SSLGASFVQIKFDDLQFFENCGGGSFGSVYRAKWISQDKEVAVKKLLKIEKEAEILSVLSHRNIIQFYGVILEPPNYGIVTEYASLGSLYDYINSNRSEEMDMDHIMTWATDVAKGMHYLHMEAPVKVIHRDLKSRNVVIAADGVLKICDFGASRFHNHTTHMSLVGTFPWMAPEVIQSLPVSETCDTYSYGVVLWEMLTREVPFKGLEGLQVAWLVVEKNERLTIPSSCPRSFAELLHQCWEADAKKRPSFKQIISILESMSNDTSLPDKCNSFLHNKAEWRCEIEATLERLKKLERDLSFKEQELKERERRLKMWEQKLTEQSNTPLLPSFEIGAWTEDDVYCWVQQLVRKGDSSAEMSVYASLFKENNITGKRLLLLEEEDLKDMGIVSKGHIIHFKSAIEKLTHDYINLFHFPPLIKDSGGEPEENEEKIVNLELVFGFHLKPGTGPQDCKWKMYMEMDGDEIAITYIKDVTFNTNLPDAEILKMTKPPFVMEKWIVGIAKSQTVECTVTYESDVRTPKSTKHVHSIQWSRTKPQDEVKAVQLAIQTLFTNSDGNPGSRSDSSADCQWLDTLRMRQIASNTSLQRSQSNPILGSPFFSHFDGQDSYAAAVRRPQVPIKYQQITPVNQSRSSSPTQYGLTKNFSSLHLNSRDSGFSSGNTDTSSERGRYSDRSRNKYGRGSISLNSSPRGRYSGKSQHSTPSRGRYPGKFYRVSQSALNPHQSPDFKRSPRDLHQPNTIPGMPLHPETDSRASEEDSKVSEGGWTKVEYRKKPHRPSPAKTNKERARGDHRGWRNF

[9] = tested on: BaF3; assay: Antiproliferative activity against parental mouse BaF3 cells harbouring Bcr/Abl assessed reduction in cell viability measured after 48 hrs by Celltiter-glo assay; assay type: functional, cell-based; conditions: BaF3, 48 h
Procedure, shortened: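 Cells were grown with serial dilutions of compound for 48 h, and viability was read by CellTiter-Glo. IC50 was derived from the dose–response curve. Parental Ba/F3 cells were grown in the presence of interleukin 3. The BCR-ABL line is BCR-ABL-dependent Ba/F3.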

[10] = biological target: T6, Tyrosine-protein kinase ABL1 (Homo sapiens, UniProt P00519); assay: Inhibition of ABL ACT labeling site in human Huh-7 cell lysate at 1 uM by KiNativ Profiling analysis relative to control; assay type: subcellular
T6 sequence (P00519 whole entry): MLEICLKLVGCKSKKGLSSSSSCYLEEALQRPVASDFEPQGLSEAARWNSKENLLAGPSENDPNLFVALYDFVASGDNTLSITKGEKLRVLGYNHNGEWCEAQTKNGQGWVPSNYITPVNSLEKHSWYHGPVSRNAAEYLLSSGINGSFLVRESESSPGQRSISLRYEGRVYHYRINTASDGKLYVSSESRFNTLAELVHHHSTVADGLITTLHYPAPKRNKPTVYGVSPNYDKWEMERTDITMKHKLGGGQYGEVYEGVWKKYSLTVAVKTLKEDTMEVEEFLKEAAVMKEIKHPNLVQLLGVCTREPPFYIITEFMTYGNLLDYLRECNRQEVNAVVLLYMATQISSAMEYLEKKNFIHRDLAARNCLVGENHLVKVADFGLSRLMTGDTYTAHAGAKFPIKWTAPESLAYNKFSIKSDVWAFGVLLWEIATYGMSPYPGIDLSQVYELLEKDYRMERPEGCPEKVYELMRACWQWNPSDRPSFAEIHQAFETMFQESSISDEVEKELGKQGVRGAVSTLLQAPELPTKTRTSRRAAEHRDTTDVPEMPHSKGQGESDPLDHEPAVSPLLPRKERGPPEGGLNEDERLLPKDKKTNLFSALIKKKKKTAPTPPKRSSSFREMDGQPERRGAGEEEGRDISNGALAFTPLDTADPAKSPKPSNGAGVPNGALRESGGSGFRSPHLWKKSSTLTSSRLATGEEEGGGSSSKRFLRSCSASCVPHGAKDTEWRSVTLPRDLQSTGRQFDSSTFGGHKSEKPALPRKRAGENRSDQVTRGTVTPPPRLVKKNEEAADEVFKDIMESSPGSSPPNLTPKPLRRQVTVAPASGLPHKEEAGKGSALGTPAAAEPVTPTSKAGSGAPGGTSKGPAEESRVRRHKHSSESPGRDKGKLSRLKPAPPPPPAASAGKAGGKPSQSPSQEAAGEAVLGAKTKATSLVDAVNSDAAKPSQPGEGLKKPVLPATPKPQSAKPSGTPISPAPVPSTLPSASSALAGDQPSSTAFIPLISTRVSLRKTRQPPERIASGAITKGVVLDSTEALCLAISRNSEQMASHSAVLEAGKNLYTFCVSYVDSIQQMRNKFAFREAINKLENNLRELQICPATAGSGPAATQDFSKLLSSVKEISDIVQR

[11] = biological target: T6, Tyrosine-protein kinase ABL1; assay: Inhibition of ABL Lys1 labeling site in human Huh-7 cell lysate at 1 uM by KiNativ Profiling analysis relative to control; assay type: subcellular
[12] = biological target: T7, Mitogen-activated protein kinase 14 (Homo sapiens, UniProt Q16539); assay: Inhibition of p38 alpha (unknown origin) by KiNativ Profiling analysis
T7 sequence (Q16539 whole entry): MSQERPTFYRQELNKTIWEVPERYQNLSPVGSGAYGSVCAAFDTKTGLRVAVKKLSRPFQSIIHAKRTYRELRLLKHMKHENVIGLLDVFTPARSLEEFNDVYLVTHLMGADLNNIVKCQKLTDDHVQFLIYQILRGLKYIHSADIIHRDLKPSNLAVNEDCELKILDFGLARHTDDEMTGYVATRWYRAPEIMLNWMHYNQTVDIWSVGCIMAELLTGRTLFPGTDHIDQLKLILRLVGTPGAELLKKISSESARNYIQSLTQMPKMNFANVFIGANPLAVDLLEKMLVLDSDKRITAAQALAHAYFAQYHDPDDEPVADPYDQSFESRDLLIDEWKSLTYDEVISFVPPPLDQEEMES

[13] = biological target: T7, Mitogen-activated protein kinase 14; assay: Inhibition of p38 alpha in human Huh-7 cell lysate at 1 uM by KiNativ Profiling analysis relative to control; assay type: subcellular
[14] = biological target: T8, Tyrosine-protein kinase CSK (Homo sapiens, UniProt P41240); assay: Inhibition of CSK (unknown origin) ACT labeling site by KiNativ Profiling analysis
Target sequence in this assay (P41240 whole entry): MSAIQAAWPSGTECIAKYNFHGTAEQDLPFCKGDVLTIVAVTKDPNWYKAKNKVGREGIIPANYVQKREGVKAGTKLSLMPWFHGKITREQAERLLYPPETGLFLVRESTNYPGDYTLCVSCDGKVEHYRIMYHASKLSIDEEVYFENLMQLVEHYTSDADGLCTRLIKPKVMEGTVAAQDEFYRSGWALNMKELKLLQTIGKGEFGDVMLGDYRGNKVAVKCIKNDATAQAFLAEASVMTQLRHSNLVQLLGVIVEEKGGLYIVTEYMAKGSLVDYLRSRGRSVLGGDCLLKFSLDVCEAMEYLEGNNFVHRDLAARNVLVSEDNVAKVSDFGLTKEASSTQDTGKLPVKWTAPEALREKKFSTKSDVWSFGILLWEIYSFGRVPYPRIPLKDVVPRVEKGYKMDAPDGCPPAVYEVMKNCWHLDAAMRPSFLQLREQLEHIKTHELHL

[15] = biological target: T8, Tyrosine-protein kinase CSK; assay: Inhibition of CSK ACT labeling site in human Huh-7 cell lysate at 1 uM by KiNativ Profiling analysis relative to control; assay type: subcellular
Target sequence in this assay (P41240 2-450 limits assumed): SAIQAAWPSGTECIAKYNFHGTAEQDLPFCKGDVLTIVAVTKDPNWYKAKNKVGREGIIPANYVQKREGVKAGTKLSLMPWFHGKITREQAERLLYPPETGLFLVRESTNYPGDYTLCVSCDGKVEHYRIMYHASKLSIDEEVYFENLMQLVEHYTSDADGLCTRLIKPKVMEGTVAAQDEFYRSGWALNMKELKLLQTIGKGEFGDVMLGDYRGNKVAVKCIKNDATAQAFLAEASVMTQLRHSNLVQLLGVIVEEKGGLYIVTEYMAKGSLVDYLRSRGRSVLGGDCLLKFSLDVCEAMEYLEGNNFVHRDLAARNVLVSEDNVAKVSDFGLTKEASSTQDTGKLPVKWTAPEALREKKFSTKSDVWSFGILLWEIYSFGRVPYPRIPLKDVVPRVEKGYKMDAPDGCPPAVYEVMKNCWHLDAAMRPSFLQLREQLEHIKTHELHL

| Compound | inhibition [1] | IC50 [2] | inhibition [3] | IC50 [4] | inhibition [5] | IC50 [6] | IC50 [7] | inhibition [8] | IC50 [9] | inhibition [10] | inhibition [11] | IC50 [12] | inhibition [13] | IC50 [14] | inhibition [15] |
| --- | --- | --- | --- | --- | --- | --- | --- | --- | --- | --- | --- | --- | --- | --- | --- |
| Cc1ccc(C(=O)Nc2cc(N3CCN(C)CC3)cc(C(F)(F)F)c2)cc1Oc1ncnc2[nH]ccc12 | 29.3% | 465 nM | 73.6% | 177 nM |  |  |  |  |  |  |  |  |  |  |  |
| C[S+]([O-])c1ccc(-c2nc(-c3ccc(F)cc3)c(-c3ccncc3)[nH]2)cc1 (stereo not given) |  |  |  |  | inactive |  |  |  |  |  |  |  |  |  |  |
| CCN1CCN(Cc2ccc(NC(=O)c3cccc(CCc4cnc5[nH]ccc5c4OC)c3)cc2C(F)(F)F)CC1 |  |  |  |  |  | 301 nM | > 10 µM | 78% | 387 nM | 66.4% | 83% |  |  |  |  |
| CCN1CCN(Cc2ccc(NC(=O)c3ccc(OC)c(Oc4ncnc5[nH]ccc45)c3)cc2C(F)(F)F)CC1 |  | 292 nM |  | 296 nM |  |  |  |  |  |  |  |  |  |  |  |
| CNC(=O)c1ccc(C)c(-n2c(C)cc(OCc3ccc(F)cc3F)c(Br)c2=O)c1 |  |  |  |  | inactive |  |  |  |  |  |  |  |  |  |  |
| CCN1CCN(Cc2ccc(NC(=O)c3ccc(C)c(Oc4ccnc(NC)n4)c3)cc2C(F)(F)F)CC1 | 77.7% | 165 nM | > 85% | 26.5 nM |  | 546 nM | > 10 µM | 89.6% | 85 nM | 74.6% |  | 45.8 nM | 95.4% |  |  |
| CCN1CCN(Cc2ccc(NC(=O)c3ccc(C)c(Oc4ccnc(C(=O)NC)c4)c3)cc2C(F)(F)F)CC1 |  |  |  |  |  | 447 nM |  | 82.7% |  |  |  | 69.6 nM | 93.1% |  |  |
| CCN1CCN(Cc2ccc(C(=O)Nc3cccc(CCc4cnc5[nH]ccc5c4OC)c3)cc2C(F)(F)F)CC1 |  |  |  |  |  | 179 nM | > 10 µM | 78.4% | 16 nM | 90.3% | > 80% | 555 nM | 95.9% |  |  |
| COc1c(/C=C/c2cc(C(=O)Nc3ccc(OC4CCN(C)CC4)c(C(F)(F)F)c3)ccc2C)cnc2[nH]ccc12 |  |  |  |  |  |  | 7.57 µM |  | 10 nM | 94.5% | > 85% | 63.6 nM | 90.5% |  |  |
| COc1c(CCc2cc(C(=O)Nc3cc(-n4cnc(C)c4)cc(C(F)(F)F)c3)ccc2C)cnc2[nH]ccc12 |  |  |  |  |  | 98.2 nM | 4.92 µM | 95.6% | 10 nM | 92.2% | 80.4% | 5.27 nM | 98.8% |  |  |
| CCN1CCN(Cc2ccc(C(=O)Nc3ccc(C)c(Oc4ccnc5[nH]ccc45)c3)cc2C(F)(F)F)CC1 |  |  |  |  | inactive |  |  |  |  |  |  | 19.5 nM | 88.4% |  |  |
| CCN1CCN(Cc2ccc(NC(=O)c3ccc(C)c(/C=C/c4cnc5[nH]ccc5c4OC)c3)cc2)CC1 |  |  |  |  |  |  | 7.71 µM |  | 10 nM | 96.3% | > 80% |  |  |  |  |
| Cc1cn(-c2cc(NC(=O)c3ccc(C)c(Oc4ccnc5[nH]ccc45)c3)cc(C(F)(F)F)c2)cn1 | -1.5% | 4490 nM | 72% | 30.1 nM | inactive |  |  |  |  |  |  |  |  |  |  |
| CCN1CCN(Cc2ccc(NC(=O)c3ccc(C)c(OCc4cnc5[nH]ccc5c4OC)c3)cc2C(F)(F)F)CC1 | 59.6% | 150 nM | 89.4% | 49.4 nM |  |  | 8.28 µM |  | 39 nM | 96% | > 80% | 659 nM | 97.3% | 59 nM | 84% |
| CCN1CCN(Cc2ccc(NC(=O)c3cccc(/C=C/c4cnc5[nH]ccc5c4OC)c3)cc2C(F)(F)F)CC1 |  |  |  |  |  | 396 nM | 7.1 µM | 75.3% | 10 nM | 89.6% | 82% |  |  |  |  |
| CCN1CCN(c2ccc(NC(=O)c3ccc(C)c(CCc4cnc5[nH]ccc5c4OC)c3)cc2C(F)(F)F)CC1 |  |  |  |  |  |  | 9.74 µM |  | 181 nM | 80.7% | 75.2% |  |  |  |  |
| CCN1CCN(Cc2ccc(NC(=O)c3cccc(Oc4ccnc5[nH]ccc45)c3)cc2C(F)(F)F)CC1 | 75.6% | 119 nM | > 80% | 23.8 nM |  |  | 7.44 µM |  | 10 nM | > 96% |  | 35.9 nM | 85.8% |  |  |
| COc1c(/C=C/c2cc(C(=O)Nc3ccc(CN4CCC(N(C)C)C4)c(C(F)(F)F)c3)ccc2C)cnc2[nH]ccc12 (stereo not given) |  |  |  |  |  |  | 5.47 µM |  | 10 nM | 66.6% | 47.5% | 140 nM | 85% | 25 nM | 75.6% |
| COc1c(/C=C/c2cc(C(=O)Nc3cccc(C(C)(C)C#N)c3)ccc2C)cnc2[nH]ccc12 |  |  |  |  |  | 103 nM | 3.3 µM | 95.8% | 10 nM | 62.2% | 71.5% |  |  | 25.1 nM | 75.7% |
